OXTR potentiator: human OXTR potentiation; 320,000 compounds, 0.061% hits; CHO-OTR cells, Fluo-8 calcium fluorescence, potentiator mode; 0% = oxytocin EC15, 100% = EC100; P30559; activation, % at 3 µM; AID 2445;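 active = activation above that plate's cutoff, the mean activation of tested compounds plus 3 SD, cut at about 6.6% in these data, passing the limit was not always enough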;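 also: 100% uses oxytocin at 75 nM as the full agonist control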
Target sequence (P30559 whole entry, looked up): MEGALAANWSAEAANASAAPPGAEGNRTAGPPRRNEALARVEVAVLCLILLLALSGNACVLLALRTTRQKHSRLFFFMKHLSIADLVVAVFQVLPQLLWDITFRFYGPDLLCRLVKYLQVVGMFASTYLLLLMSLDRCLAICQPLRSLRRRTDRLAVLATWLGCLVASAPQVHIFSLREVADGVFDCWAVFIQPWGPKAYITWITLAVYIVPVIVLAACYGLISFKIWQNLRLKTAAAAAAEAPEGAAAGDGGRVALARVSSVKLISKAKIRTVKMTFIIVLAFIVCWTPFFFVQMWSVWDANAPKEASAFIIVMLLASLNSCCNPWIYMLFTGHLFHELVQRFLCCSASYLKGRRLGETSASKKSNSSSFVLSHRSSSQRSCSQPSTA
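Material: human OTR in CHO cells. Compound: 3.0 µM, one dose. Timing: compound 6 min at room temperature before oxytocin, 100 s read. Evaluation: % activation of max/min ratio relative to oxytocin controls. Replication: single well per compound, singlicate. Signal: Fluo-8 calcium dye fluorescence.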
OXTR agonist: human OXTR agonism; P30559; CHO-OTR cells, Fluo-8 calcium fluorescence; normalized: DMSO 0%, oxytocin 100%; activation, % at 3 µM; 320,000 compounds, 0.32% hits;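 active = activation above the mean of all tested compounds plus 3 SD, cutoff set per screening run, cut at about 20% in these data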;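 also: peak over basal fluorescence ratio from a 100 s FLIPR kinetic read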
zfTRPN1 agonist: activates the zebrafish TRPN1 channel; HEK293 zebrafish TRPN1-YFP, Fluo-8 calcium fluorescence; 100% = response to 87 µM carbachol; activation, % at 3 µM; 220,000 compounds, 0.18% hits; AID 1424;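 active = activation above its plate's cutoff, the mean activation of test wells on that plate plus 3 SD, cut at about 19% in these data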;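 also: 0% = DMSO alone and 100% = 87 µM carbachol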
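Material: zebrafish TRPN1-YFP in HEK293 cells. Doses: one dose of 3 µM, 0.3% DMSO. Incubation: dye 1 h 37 °C plus 30 min RT. Measured by: intracellular calcium fluorescence with Fluo-8.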
TRPML3 ag: activates the human TRPML3 channel; AID 1448; HEK293 TRPML3-YFP, Fluo-8 calcium fluorescence; 100% = the carbachol control signal; 220,000 compounds, 0.29% hits; activation, % at 3 µM;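 active = activation above its plate's cutoff, the mean activation of the plate's test wells plus 3 SD, cut at about 12% in these data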;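 also: 0% = DMSO only wells and 100% = carbachol wells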
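Test system – HEK293 line with stable expression of human TRPML3-YFP channel · Control set – carbachol 87 µM final as high control (100%), DMSO as low control (0%) · Signal – Fluo-8 calcium dye fluorescence, ex 470-495, em 515-575 nm · Incubation – 1-h 37 °C dye load, 5-s basal, 120-s post-compound reads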
V1aR counter: V1a receptor agonism, counter-screen for OXTR agonists. 320,000 compounds, 0.25% hits. CHO-V1R cells, Fluo-8 calcium fluorescence, agonist mode; 0% DMSO, 100% 3 nM vasopressin. AID 2797. activation, % at 3 µM. P37288;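 active = activation above the mean activation of all tested compounds plus 3 SD, per screening run, cut at about 20% in these data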;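 also: signal is peak over basal fluorescence ratio across a 100 second FLIPR read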
OXTR agonist cf: confirmation of human oxytocin receptor agonists | shares compounds with OXTR agonist | 390 compounds, 20% hits | activation, % at 3 µM | CHO-OTR cells, Fluo-8 calcium fluorescence, agonist;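 active = mean activation above about 20% derived from the earlier single-dose screen, limit read from the data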;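 also: peak over minimum fluorescence ratio per well during a 100 second FLIPR read; 0% = DMSO alone and 100% = oxytocin high control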
V1R ag counter 3x: activates V1a receptor in oxytocin agonist counter-screen | shares compounds with OXTR agonist | CHO-V1R cells, Fluo-8 calcium fluorescence | activation, % at 3 µM | 390 compounds, 10% hits | AID 434991;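 active = mean activation over triplicate exceeds the hit threshold set in the earlier primary screen, cut at about 20% in these data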;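 also: peak over basal fluorescence ratio within a 100 second read; 0% = DMSO alone and 100% = 3 nM vasopressin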
OXTR pot cf: confirmation of human oxytocin receptor potentiators. CHO-OTR cells, Fluo-8 calcium fluorescence, potentiation; scaled from low-dose to maximal oxytocin. shares compounds with OXTR potentiator. 180 tested, under 10 active. activation, % at 3 µM. AID 434985;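 active = mean percent activation over triplicates above a cutoff set from solvent-only control plates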;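 also: compounds tested in the presence of an EC15 dose of oxytocin; 0% = EC15 oxytocin with DMSO and 100% = EC100 oxytocin with DMSO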
V1R ag confirm: human V1a receptor agonism, confirmation; shares compounds with V1aR counter; CHO-V1R cells, Fluo-8 calcium fluorescence, agonist; activation, % at 3 µM; 180 compounds, 20% hits;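 active = average activation exceeds primary screen hit cutoff, cut at about 21% in these data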;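 also: peak over basal fluorescence ratio during a 100 s FLIPR read; 0% = DMSO only wells and 100% = 3 nM vasopressin wells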
OXTR counter: OXTR agonism, counter-screen for V1R agonists. CHO-OTR cells, Fluo-8 calcium fluorescence, agonist. activation, % at 3 µM. shares compounds with V1aR counter. 180 compounds, 10% hits;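 active = mean activation over three repeats above the cutoff from the earlier oxytocin receptor agonist screen, cut at about 20% in these data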;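 also: peak over minimum fluorescence ratio within a 100 second FLIPR read; 0% = DMSO only wells and 100% = oxytocin high control wells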
* marks the source's active call; other numbers are inactive results; x = no result shown. Rows were chosen to be rich in hits. Some 0.55% of all compounds tested hit in one or more screens of this group.

SMILES | OXTR potentiator | OXTR agonist | zfTRPN1 agonist | TRPML3 ag | V1aR counter | others
CNc1ccc2oc(C[C@H]3O[C@@]4(CC[C@H]3C)O[C@H]([C@H](C)C(=O)c3ccc[nH]3)[C@H](C)C[C@H]4C)nc2c1C(=O)O | -25.9 | 74.7* | x | x | 14.7 | OXTR agonist cf=121.9*;V1R ag counter 3x=134.0*
CN1CCN(c2ccc([N+](=O)[O-])c3no[n+]([O-])c23)CC1 | -23.8 | 18.7 | 18.3 | 6.3 | 27.5* | V1R ag confirm=5.1;OXTR counter=5.4
CC1CCCCC1NC1CCN(C)CC1 (centres undefined) | -1.6 | 0.5 | x | x | 1.7
Cc1cc(Oc2cc(NN3CCCCC3)c([N+](=O)[O-])cc2[N+](=O)[O-])ccc1[N+](=O)[O-] | -5.3 | -0.7 | x | x | 0.1
FC(F)(F)c1cccc(C2NCc3ccccc3-n3cccc32)c1 (centres undefined) | -21.0 | -1.7 | x | x | -0.4
CN(C)c1ccc(/C=C/[N+](=O)[O-])cc1 | -5.9 | 18.4 | 11.3 | 6.5 | 29.4* | V1R ag confirm=37.9*;OXTR counter=24.1*
CCN(CC(=O)Nc1ccc(NC(C)=O)cc1)C(=O)CSC(c1ccccc1)c1ccccc1 | -8.3 | -0.4 | x | x | 6.9
CCOc1cc2c(cc1OCC)-n1cccc1C(c1ccc(F)c(OC)c1)NC2 (centres undefined) | -7.1 | 22.3* | x | x | 15.5 | OXTR agonist cf=7.0;V1R ag counter 3x=3.3
CN1CCN(c2cc(N3CCCCCC3)c(F)cc2[N+](=O)[O-])CC1 | -8.6 | 4.7 | -0.4 | 0.9 | 1.4
O=C(COc1ccc2ccccc2c1)N1CCN(Cc2c[nH]c3ccccc23)CC1 | -17.9 | 24.0* | 0.9 | 2.0 | 8.5 | OXTR agonist cf=9.6;V1R ag counter 3x=4.2
CN1CCN(c2ccc(S(C)(=O)=O)cc2[N+](=O)[O-])CC1 | -2.4 | 0.8 | 2.1 | 0.9 | 0.3
CC1(C)OC(c2ccccc2)=C/C(=C/C=C2C(=O)NC(=O)NC2=O)O1 | -16.7 | 11.1 | 46.2* | 24.2* | 21.9* | V1R ag confirm=37.3*;OXTR counter=25.5*
C/C(=N\Nc1ccccc1)c1c(O)n(C)c(=O)n(C)c1=O | -2.0 | -2.0 | 0.3 | 1.3 | 1.4
COc1ccc(C(c2c(O)c3ccccc3oc2=O)c2c(C)n(C)n(-c3ccccc3)c2=O)cc1 (centres undefined) | 12.3* | -1.1 | 0.1 | 0.3 | -1.1 | OXTR pot cf=-10.3
O=C(COc1ccc(Br)cc1)N1CCN(Cc2c[nH]c3ccccc23)CC1 | -24.2 | 9.9 | 0.9 | 0.9 | 5.0

Screens: PubChem BioAssay, The Scripps Research Institute Molecular Screening Center
